For one assay, the target named is P2Y purinoceptor 1 (Meleagris gallopavo, UniProt P49652). Put plainly: Compounds was tested for its ability to stimulate phospholipase C activity at the P2Y purinoceptor 1 in turkey erythrocyte membranes. Format: cell membranes. An outline of the steps:
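Turkey erythrocytes labeled 18–24 h at 37 °C with 2-[3H]myo-inositol in inositol-free DMEM; membranes from hypotonic lysis; PLC assay at pH 7.0 with […] and varying nucleotide concentrations, 5 min at 30 °C; total [3H]inositol phosphates by ion-exchange chromatography; EC50 from four-parameter logistic fit, ≥3 experiments on different membrane preparations, duplicate assays.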

Assay [1] is filed under the species Rattus norvegicus. Put plainly: Amplitude of the [Ca++]i Transient evoked by 10 uM ATP, AMP and the compound in NG108-15 Neuroblastoma x Glioma Hybrid cells. Format: functional. An outline of the steps:
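NG108-15 cells (passage 24–40) grown on glass coverslips 3–7 days (20–80% confluency), loaded 30 min at 37 °C with 2 μM fura-2/AM in HEPES-buffered saline pH 7.4, superfused at 37 °C; 30-s agonist application at 10 μM; single-cell imaging, alternate 340/380 nm excitation, emission >510 nm; amplitude as Δ F340/F380 ratio, mean ± SEM over n single cells.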

For assay [2], the species on record is Rattus norvegicus. Nature of the assay: Amplitude of the [Ca++]i Transient evoked by 10 uM ATP, AMP and the compound in rat Astrocytes, expressed as (F340 nm/F380 nm). Format: functional. The method, boiled down:
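Primary astrocyte-enriched cultures from newborn Wistar rat whole brain, used on days 6–11 in culture; fura-2/AM (2 μM, 30 min, 37 °C, HEPES-buffered saline pH 7.4) loading; superfusion at 37 °C, 30-s stimulation at 10 μM; single-cell 340/380 nm ratio imaging; maximal Δ F340/F380, mean ± SEM, n = single cells.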

P2Y purinoceptor 1, sequence (P49652 whole entry): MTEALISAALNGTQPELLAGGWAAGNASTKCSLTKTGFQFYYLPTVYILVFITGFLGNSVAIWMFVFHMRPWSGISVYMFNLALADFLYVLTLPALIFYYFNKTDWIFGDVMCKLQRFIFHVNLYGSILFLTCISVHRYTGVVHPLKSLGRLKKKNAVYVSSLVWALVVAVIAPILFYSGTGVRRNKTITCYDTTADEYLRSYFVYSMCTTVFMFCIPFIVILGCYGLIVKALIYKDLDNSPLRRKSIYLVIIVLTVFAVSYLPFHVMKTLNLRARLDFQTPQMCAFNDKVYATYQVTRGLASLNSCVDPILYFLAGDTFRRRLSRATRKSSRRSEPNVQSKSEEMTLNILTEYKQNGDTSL

For the compound `CCCCNc1nc(N)c2ncn([C@@H]3O[C@H](COP(=O)([O-])OP(=O)([O-])OP(=O)([O-])[O-])[C@@H](O)[C@H]3O)c2n1.[Na+].[Na+].[Na+].[Na+]`, the EC50 – broadly, the concentration needed to bring the measured effect to its halfway point – at P2Y purinoceptor 1 was 39 nM. Moreover, the values for the Activity in the assay filed under Rattus norvegicus [1] and in the assay listed under Rattus norvegicus [2] were 0.05 and 0.89, respectively.

In the assay filed under Rattus norvegicus [2], `CCCCSc1nc(N)c2ncn(C3O[C@H](COP(=O)([O-])[O-])[C@@H](O)[C@H]3O)c2n1.[Na+].[Na+]` (stereo partly drawn) returned an Activity of 0.28.

Turning to `CCCCNc1nc2c(N)ncnc2n1[C@@H]1O[C@H](COP(=O)(O)OP(=O)(O)OP(=O)(O)O)[C@@H](O)[C@H]1O`, on P2Y purinoceptor 1, a half-maximal response (EC50) required 51000 nM.

`CCCCSc1nc2c(N)ncnc2n1[C@@H]1O[C@H](COP(=O)(O)OP(=O)(O)OP(=O)(O)O)[C@@H](O)[C@H]1O` came in with an EC50 at P2Y purinoceptor 1 of 10000 nM.

In the case of `CCCCOc1nc2c(N)ncnc2n1[C@@H]1O[C@H](COP(=O)(O)OP(=O)(O)OP(=O)(O)O)[C@@H](O)[C@H]1O`, the EC50 at P2Y purinoceptor 1 was determined as 5710 nM.

For the compound `CCCCSc1nc(N)c2ncn([C@@H]3O[C@H](COP(=O)([O-])OP(=O)([O-])OP(=O)([O-])[O-])[C@@H](O)[C@H]3O)c2n1.[Na+].[Na+].[Na+].[Na+]`, a half-maximal response at P2Y purinoceptor 1 (EC50) required 18 nM. For the same compound, the Activity in the assay listed under Rattus norvegicus [1] was found to be 0.23; in the assay filed under Rattus norvegicus [2] it was 0.9.

At P2Y purinoceptor 1, `CCCCOc1nc(N)c2ncn([C@@H]3O[C@H](COP(=O)([O-])OP(=O)([O-])OP(=O)([O-])[O-])[C@@H](O)[C@H]3O)c2n1.[Na+].[Na+].[Na+].[Na+]` returned an EC50 of 88 nM. Further, the values for the Activity in the assay filed under Rattus norvegicus [1] and in the assay filed under Rattus norvegicus [2] were 0.06 and 0.63, respectively.
